Assay results reported in ChEMBL document CHEMBL4196069 (Eur J Med Chem, 2018).
Activity calls are given as the source filed them. No cut-off for these calls is given here.

Legend:
HL-60 = experiment: Antiproliferative activity against human HL60 cells after 72 hrs by MTT assay; format: functional, cell-based; settings: HL-60, 72 h
How it was run: (§1)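 Cells pre-incubated 24 h at 37 °C in humidified 5% CO2, then exposed to compounds for 72 h. MTT (5 mg/mL) was added for 4 h, formazan was dissolved in DMSO, and OD was read at 570 nm. Vehicle control was 0.1% DMSO. IC50 was calculated from inhibition ratios as the mean ± SD of three independent experiments.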

Bel-7402 [1] = experiment: Antiproliferative activity against human Bel7402 cells after 72 hrs by MTT assay; format: functional, cell-based; settings: Bel-7402, 72 h; how it was run: as §1
Bel7402/5-FU = experiment: Antiproliferative activity against human Bel7402/5-FU cells after 72 hrs by MTT assay; format: functional, cell-based; how it was run: as §1
L02 = experiment: Antiproliferative activity against human LO2 cells after 72 hrs by MTT assay; format: cell-based; settings: L02, 72 h; how it was run: as §1
Bel-7402 [2] = experiment: Cell cycle arrest in human Bel7402 cells assessed as accumulation at G1 phase at 0.125 uM after 72 hrs by propidium iodide staining-based flow cytometric method (reference value: 39.28%); format: functional
Bel-7402 [3] = experiment: Cell cycle arrest in human Bel7402 cells assessed as accumulation at G2/M phase at 0.125 uM after 72 hrs by propidium iodide staining-based flow cytometric method (reference value: 23.71%); format: functional
Bel-7402 [4] = experiment: Cell cycle arrest in human Bel7402 cells assessed as accumulation at S phase at 0.125 uM after 72 hrs by propidium iodide staining-based flow cytometric method (reference value: 37.02%); format: functional
Bel-7402 [5] = experiment: Cell cycle arrest in human Bel7402 cells assessed as accumulation at G1 phase at 0.25 uM after 72 hrs by propidium iodide staining-based flow cytometric method (reference value: 39.28%); format: functional
Bel-7402 [6] = experiment: Cell cycle arrest in human Bel7402 cells assessed as accumulation at G2/M phase at 0.25 uM after 72 hrs by propidium iodide staining-based flow cytometric method (reference value: 23.71%); format: functional
Bel-7402 [7] = experiment: Cell cycle arrest in human Bel7402 cells assessed as accumulation at S phase at 0.25 uM after 72 hrs by propidium iodide staining-based flow cytometric method (reference value: 37.02%); format: functional
Bel-7402 [8] = experiment: Cell cycle arrest in human Bel7402 cells assessed as accumulation at S phase at 0.5 uM after 72 hrs by propidium iodide staining-based flow cytometric method (reference value: 37.02%); format: functional
Bel-7402 [9] = experiment: Cell cycle arrest in human Bel7402 cells assessed as accumulation at G1 phase after 72 hrs by propidium iodide staining-based flow cytometric method; format: functional
Bel-7402 [10] = experiment: Induction of apoptosis in human Bel7402 cells assessed as chromatin condensation at 0.125 to 0.25 uM after 48 hrs by Hoechst 33258 staining based fluorescent microscopic method; format: functional, cell-based
How it was run: (§2)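 Bel-7402 cells were seeded and grown 24 h, treated at 0.125, 0.25 and 0.5 µM for 48 h, then harvested by mild trypsinization and washed in PBS. They were stained with Hoechst 33258 for 15 min at room temperature in the dark and examined by fluorescence microscopy with a DAPI filter. Untreated cells served as control.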

Bel-7402 [11] = experiment: Induction of apoptosis in human Bel7402 cells assessed as reduction in number of adherent cells at 0.125 to 0.25 uM after 48 hrs by Hoechst 33258 staining based fluorescent microscopic method; format: functional, cell-based; how it was run: as §2
Bel-7402 [12] = experiment: Induction of apoptosis in human Bel7402 cells assessed as rupture of cell membrane at 0.5 uM after 48 hrs by Hoechst 33258 staining based fluorescent microscopic method; format: functional; how it was run: as §2
Bel-7402 [13] = experiment: Induction of apoptosis in human Bel7402 cells assessed as nuclear fragmentation at 0.5 uM after 48 hrs by Hoechst 33258 staining based fluorescent microscopic method; format: functional, cell-based; how it was run: as §2
Bel-7402 [14] = experiment: Induction of apoptosis in human Bel7402 cells after 72 hrs by Annexin V-FITC/propidium iodide staining based flow cytometry; format: functional, cell-based
Bel-7402 [15] = experiment: Induction of apoptosis in human Bel7402 cells assessed as late apoptotic cells at 0.125 uM after 72 hrs by Annexin V-FITC/propidium iodide staining based flow cytometry (reference value: 2.82%); format: functional
Bel-7402 [16] = experiment: Induction of apoptosis in human Bel7402 cells assessed as necrotic cells at 0.125 uM after 72 hrs by Annexin V-FITC/propidium iodide staining based flow cytometry (reference value: 13.05%); format: functional
Bel-7402 [17] = experiment: Induction of apoptosis in human Bel7402 cells assessed as late apoptotic cells at 0.25 uM after 72 hrs by Annexin V-FITC/propidium iodide staining based flow cytometry (reference value: 2.82%); format: functional
Bel-7402 [18] = experiment: Induction of apoptosis in human Bel7402 cells assessed as early apoptotic cells at 0.5 uM after 72 hrs by Annexin V-FITC/propidium iodide staining based flow cytometry (reference value: 1.65%); format: functional
Bel-7402 [19] = experiment: Induction of apoptosis in human Bel7402 cells assessed as necrotic cells at 0.5 uM after 72 hrs by Annexin V-FITC/propidium iodide staining based flow cytometry (reference value: 13.05%); format: functional
Bel-7402 [20] = experiment: Upregulation of Bax level in human Bel7402 cells after 72 hrs by Western blot analysis; format: functional, cell-based
How it was run: (§3)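 Bel-7402 cells were treated for 72 h at the indicated concentrations (0.125–0.5 µM) and lysed. Lysates were cleared at 14,000 g for 10 min at 4 °C, and 25 µg protein per lane was run on 10% SDS-PAGE and transferred to nitrocellulose. Membranes were blocked in 5% milk, probed overnight at 4 °C with monoclonal antibodies, and detected by ECL. Densitometry was normalized to GAPDH.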

Bel-7402 [21] = experiment: Downregulation of Bcl-2 level in human Bel7402 cells after 72 hrs by Western blot analysis; format: functional, cell-based; how it was run: as §3
Bel-7402 [22] = experiment: Upregulation of caspase-3 level in human Bel7402 cells at 0.125 to 0.5 uM after 72 hrs by Western blot analysis; format: functional, cell-based; how it was run: as §3
Bel-7402 [23] = experiment: Upregulation of caspase-9 level in human Bel7402 cells at 0.125 to 0.5 uM after 72 hrs by Western blot analysis; format: functional, cell-based; how it was run: as §3
Bel-7402 [24] = experiment: Upregulation of p53 level in human Bel7402 cells after 72 hrs by Western blot analysis; format: functional, cell-based; how it was run: as §3
Bel-7402 [25] = experiment: Induction of mitochondrial membrane depolarization in human Bel7402 cells assessed as cells with mitochondrial membrane potential loss at 0.125 uM after 24 to 48 hrs by JC-1 staining based flow cytometric analysis (reference value: 6.17%); format: functional
Bel-7402 [26] = experiment: Induction of mitochondrial membrane depolarization in human Bel7402 cells assessed as cells with mitochondrial membrane potential loss at 0.25 uM after 24 to 48 hrs by JC-1 staining based flow cytometric analysis (reference value: 6.17%); format: functional
Bel-7402 [27] = experiment: Induction of mitochondrial membrane depolarization in human Bel7402 cells assessed as cell with intact mitochondrial membrane potential at 0.5 uM after 24 to 48 hrs by JC-1 staining based flow cytometric analysis (reference value: 98.83%); format: functional
Bel-7402 [28] = experiment: Induction of mitochondrial membrane depolarization in human Bel7402 cells assessed as cells with mitochondrial membrane potential loss at 0.5 uM after 24 to 48 hrs by JC-1 staining based flow cytometric analysis (reference value: 6.17%); format: functional

`C[C@H]1CCC/C=C/[C@@H]2C[C@H](O)C[C@H]2[C@H](OC(=O)c2ccc(N(CCCl)CCCl)cc2)/C=C/C(=O)O1` was tested, and the IC50 (HL-60) was 4.48 µM, the IC50 (Bel-7402 [1]) was 0.25 µM and the IC50 (Bel7402/5-FU) was 0.84 µM. For the same compound, the IC50 (L02) was 9.74 µM, the Activity (Bel-7402 [2]) was 43.8% and the Activity (Bel-7402 [3]) was 19.92%. It also gave an Activity (Bel-7402 [4]) of 36.28%, an Activity (Bel-7402 [5]) of 54.26% and an Activity (Bel-7402 [6]) of 13.27%. The Activity (Bel-7402 [7]) was 32.48%, the Activity (Bel-7402 [8]) was 30.14% and the Activity (Bel-7402 [9]) was “Dose-dependent effect”. The Activity (Bel-7402 [10]) was “Active”, the Activity (Bel-7402 [11]) was “Active” and the Activity (Bel-7402 [12]) was “Active”. For the same compound, the Activity (Bel-7402 [13]) was “Active”, the Activity (Bel-7402 [14]) was “Dose-dependent effect” and the Activity (Bel-7402 [15]) was 5.47%. The Activity (Bel-7402 [16]) was 3.45%, the Activity (Bel-7402 [17]) was 11.26% and the Activity (Bel-7402 [18]) was 39.11%. The Activity (Bel-7402 [19]) was 3.87%, the Activity (Bel-7402 [20]) was “Dose-dependent effect” and the Activity (Bel-7402 [21]) was “Dose-dependent effect”. For the same compound, the Activity (Bel-7402 [22]) was “Active”, the Activity (Bel-7402 [23]) was “Active” and the Activity (Bel-7402 [24]) was “Dose-dependent effect”. The Activity (Bel-7402 [25]) was 16.06%, the Activity (Bel-7402 [26]) was 29.5% and the Activity (Bel-7402 [27]) was 56.15%. It also gave an Activity (Bel-7402 [28]) of 43.85%.
